Square brackets hold non-standard residues; d marks the D form. Peptide text beside a SMILES is read from it. Gly(Nα-4-Cl-benzyl) = O=C(O)CNCc1ccc(Cl)cc1; N(4-F-Bzl)Gly = O=C(O)CNCc1ccc(F)cc1; Gly(N-(CH2)6NH2) = NCCCCCCNCC(=O)O; Gly(N-2-aminoethyl) = NCCNCC(=O)O; N(isopentyl)Gly = CC(C)CCNCC(=O)O; Nspe = C[C@H](NCC(=O)O)c1ccccc1; NhArg = N=C(N)NCCCCNCC(=O)O; Nphe = O=C(O)CNCc1ccccc1; Nlys = NCCCCNCC(=O)O
Key:
[1] = Selectivity index, ratio of ED50 for human HaCaT cells to MIC for Escherichia coli K-12 W3110 ATCC 27325; type: toxicity; settings: read-out: Selectivity Index
[2] = Selectivity index, ratio of ED50 for human HepG2 cells to MIC for Staphylococcus epidermidis clinical isolate; type: toxicity; settings: read-out: Selectivity Index
[3] = Cytotoxicity against human HaCaT cells assessed as reduction in cell viability pretreated for 1 hr followed by DMEM addition measured after 24 hrs by alamar blue assay; type: cell-based; settings: read-out: ED50
Procedure, shortened: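 HaCaT keratinocytes are grown in DMEM high glucose with 10% FBS and 1% P/S and seeded at 2x10^4 cells/well 24 h before treatment. Compound dilution series run 2–100 µM (5 mM DMSO stocks) in 50 µL for 1 h, then medium is added for 24 h at 37 °C, 5% CO2. alamarBlue is read after 1 h (Ex 540/Em 620). Triplicate, ≥2 occasions; ED50 from dose-response; amphotericin B positive control.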

[4] = Cytotoxicity against human HepG2 cells assessed as reduction in cell viability pretreated for 1 hr followed by DMEM addition measured after 24 hrs by alamar blue assay; type: cell-based; settings: read-out: ED50
Procedure, shortened: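 HepG2 cells are kept in DMEM high glucose with 10% heat-inactivated FBS and 1% P/S at 37 °C, 5% CO2, and seeded at 2x10^4 cells/well one day ahead. They are exposed to compounds (100 to 3 µM, from 5 mM DMSO stocks) in 50 µL for 1 h. Medium is then added and cells incubated 24 h. alamarBlue is read after 2 h (Ex 560/Em 600). Triplicate on ≥2 occasions; ED50 from dose-response; DMSO negative control.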

[5] = Selectivity index, ratio of ED50 for human HaCaT cells to MIC for Staphylococcus epidermidis clinical isolate; type: toxicity; settings: read-out: Selectivity Index
[6] = Selectivity index, ratio of ED50 for human HepG2 cells to MIC for Escherichia coli K-12 W3110 ATCC 27325; type: toxicity; settings: read-out: Selectivity Index
[7] = Selectivity index, ratio of ED50 for human HaCaT cells to MIC for Staphylococcus aureus 3R7089 strain Oxford/ATCC 9144; type: toxicity; settings: read-out: Selectivity Index
[8] = Selectivity index, ratio of ED50 for human HepG2 cells to MIC for Staphylococcus aureus 3R7089 strain Oxford/ATCC 9144; type: toxicity; settings: read-out: Selectivity Index
[9] = Selectivity index, ratio of ED50 for human HaCaT cells to MIC for Pseudomonas aeruginosa PAO1 ATCC 15692; type: toxicity; settings: read-out: Selectivity Index
[10] = Selectivity index, ratio of ED50 for human HepG2 cells to MIC for Pseudomonas aeruginosa PAO1 ATCC 15692; type: toxicity; settings: read-out: Selectivity Index
Pseudomonas aeruginosa = experiment: Antibacterial activity against Pseudomonas aeruginosa PAO1 ATCC 15692 incubated for 16 hrs under shaking condition; type: functional; settings: PAO1 ATCC 15692, 16 h
Procedure, shortened: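 Broth microdilution (Andrews method) in Iso-sensitest broth. Overnight cultures are adjusted to A650 0.07 (0.5 McFarland) and diluted ten-fold. Compounds come from 5 mM DMSO stocks, 2-fold serially diluted, final 2–100 μM in a 1:1 inoculum:compound mix. Incubation is 37 °C for 16 h with shaking. MIC is the lowest concentration giving complete growth inhibition, read by absorbance; triplicate.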

| SMILES | selectivity ratio [1] | selectivity ratio [2] | CC50 at 24 h [3] [µM] | CC50 at 24 h [4] [µM] | selectivity ratio [5] | selectivity ratio [6] | selectivity ratio [7] | selectivity ratio [8] | selectivity ratio [9] | selectivity ratio [10] | MIC (Pseudomonas aeruginosa) [µM] |
| --- | --- | --- | --- | --- | --- | --- | --- | --- | --- | --- | --- |
| NCCNCC(=O)N(CC(=O)N(CC(=O)N(CCN)CC(=O)N(CC(=O)N(CC(=O)N(CCN)CC(=O)N(CC(=O)N(CC(=O)N(CCN)CC(=O)N(CC(=O)N(CC(N)=O)Cc1ccccc1)Cc1ccccc1)Cc1ccccc1)Cc1ccccc1)Cc1ccccc1)Cc1ccccc1)Cc1ccccc1)Cc1ccccc1 (H-[Gly(N-2-aminoethyl)][Nphe][Nphe][Gly(N-2-aminoethyl)][Nphe][Nphe][Gly(N-2-aminoethyl)][Nphe][Nphe][Gly(N-2-aminoethyl)][Nphe][Nphe]-NH2) | 8 | 17 | > 100 | > 100 | 17 | 8 | – | – | – | – | – |
| C[C@@H](c1ccccc1)N(CC(N)=O)C(=O)CN(C(=O)CN(CCCCN)C(=O)CN(C(=O)CN(C(=O)CN(CCCCNC(=N)N)C(=O)CN(C(=O)CN(C(=O)CN(CCCCN)C(=O)CN(C(=O)CN(C(=O)CNCCCCNC(=N)N)[C@@H](C)c1ccccc1)[C@@H](C)c1ccccc1)[C@@H](C)c1ccccc1)[C@@H](C)c1ccccc1)[C@@H](C)c1ccccc1)[C@@H](C)c1ccccc1)[C@@H](C)c1ccccc1 (H-[NhArg][Nspe][Nspe][Nlys][Nspe][Nspe][NhArg][Nspe][Nspe][Nlys][Nspe][Nspe]-NH2) | 2 | – | – | – | – | 2 | 2 | – | – | – | – |
| C[C@@H](c1ccccc1)N(CC(N)=O)C(=O)CN(Cc1ccc(F)cc1)C(=O)CN(CCCCN)C(=O)CN(C(=O)CN(Cc1ccc(F)cc1)C(=O)CN(CCCCN)C(=O)CN(C(=O)CN(Cc1ccc(F)cc1)C(=O)CN(CCCCN)C(=O)CN(C(=O)CN(Cc1ccc(F)cc1)C(=O)CNCCCCN)[C@@H](C)c1ccccc1)[C@@H](C)c1ccccc1)[C@@H](C)c1ccccc1 | – | 13 | – | – | 10 | – | 10 | 13 | – | – | – |
| NCCCCNCC(=O)N(CC(=O)N(CC(=O)N(CCCCN)CC(=O)N(CC(=O)N(CC(=O)N(CCCCN)CC(=O)N(CC(=O)N(CC(=O)N(CCCCN)CC(=O)N(CC(=O)N(CC(N)=O)Cc1ccc(F)cc1)Cc1ccc(F)cc1)Cc1ccc(F)cc1)Cc1ccc(F)cc1)Cc1ccc(F)cc1)Cc1ccc(F)cc1)Cc1ccc(F)cc1)Cc1ccc(F)cc1 (H-[Nlys][N(4-F-Bzl)Gly][N(4-F-Bzl)Gly][Nlys][N(4-F-Bzl)Gly][N(4-F-Bzl)Gly][Nlys][N(4-F-Bzl)Gly][N(4-F-Bzl)Gly][Nlys][N(4-F-Bzl)Gly][N(4-F-Bzl)Gly]-NH2) | 4 | 30 | – | – | 46 | 2 | 23 | 15 | – | – | – |
| NCCCCNCC(=O)N(CC(=O)N(CC(=O)N(CCCCN)CC(=O)N(CC(=O)N(CC(=O)N(CCCCN)CC(=O)N(CC(=O)N(CC(N)=O)Cc1ccc(Cl)cc1)Cc1ccc(Cl)cc1)Cc1ccc(Cl)cc1)Cc1ccc(Cl)cc1)Cc1ccc(Cl)cc1)Cc1ccc(Cl)cc1 (H-[Nlys][Gly(Nα-4-Cl-benzyl)][Gly(Nα-4-Cl-benzyl)][Nlys][Gly(Nα-4-Cl-benzyl)][Gly(Nα-4-Cl-benzyl)][Nlys][Gly(Nα-4-Cl-benzyl)][Gly(Nα-4-Cl-benzyl)]-NH2) | – | 12 | – | – | 11 | – | 7 | 8 | 1 | 1 | – |
| N=C(N)NCCCCNCC(=O)N(CC(=O)N(CC(=O)N(CCCCNC(=N)N)CC(=O)N(CC(=O)N(CC(=O)N(CCCCNC(=N)N)CC(=O)N(CC(=O)N(CC(=O)N(CCCCNC(=N)N)CC(=O)N(CC(=O)N(CC(N)=O)Cc1ccccc1)Cc1ccccc1)Cc1ccccc1)Cc1ccccc1)Cc1ccccc1)Cc1ccccc1)Cc1ccccc1)Cc1ccccc1 (H-[NhArg][Nphe][Nphe][NhArg][Nphe][Nphe][NhArg][Nphe][Nphe][NhArg][Nphe][Nphe]-NH2) | 17 | – | > 100 | – | 50 | – | – | – | 4 | – | – |
| NCCCCNCC(=O)N(CC(=O)N(CC(=O)N(CCCCN)CC(=O)N(CC(=O)N(CC(=O)N(CCCCN)CC(=O)N(CC(=O)N(CC(=O)N(CCCCN)CC(=O)N(CC(=O)N(CC(N)=O)Cc1ccccc1)Cc1ccccc1)Cc1ccccc1)Cc1ccccc1)Cc1ccccc1)Cc1ccccc1)Cc1ccccc1)Cc1ccccc1 (H-[Nlys][Nphe][Nphe][Nlys][Nphe][Nphe][Nlys][Nphe][Nphe][Nlys][Nphe][Nphe]-NH2) | 3 | 50 | – | > 100 | 18 | 8 | 12 | 33 | – | – | – |
| NCCCCNCC(=O)N(CC(=O)N(CC(=O)N(CCCCN)CC(=O)N(CC(=O)N(CC(=O)N(CCCCN)CC(=O)N(CC(=O)N(CC(N)=O)Cc1ccc(F)cc1)Cc1ccc(F)cc1)Cc1ccc(F)cc1)Cc1ccc(F)cc1)Cc1ccc(F)cc1)Cc1ccc(F)cc1 (H-[Nlys][N(4-F-Bzl)Gly][N(4-F-Bzl)Gly][Nlys][N(4-F-Bzl)Gly][N(4-F-Bzl)Gly][Nlys][N(4-F-Bzl)Gly][N(4-F-Bzl)Gly]-NH2) | 6 | 15 | > 100 | – | 33 | 3 | 33 | 15 | – | – | – |
| C[C@@H](c1ccccc1)N(CC(N)=O)C(=O)CN(C(=O)CN(CCCCNC(=N)N)C(=O)CN(C(=O)CN(C(=O)CN(CCCCNC(=N)N)C(=O)CN(C(=O)CN(C(=O)CN(CCCCN)C(=O)CN(C(=O)CN(C(=O)CNCCCCN)[C@@H](C)c1ccccc1)[C@@H](C)c1ccccc1)[C@@H](C)c1ccccc1)[C@@H](C)c1ccccc1)[C@@H](C)c1ccccc1)[C@@H](C)c1ccccc1)[C@@H](C)c1ccccc1 (H-[Nlys][Nspe][Nspe][Nlys][Nspe][Nspe][NhArg][Nspe][Nspe][NhArg][Nspe][Nspe]-NH2) | 6 | – | > 100 | – | – | – | 6 | – | 3 | – | – |
| C[C@@H](c1ccccc1)N(CC(N)=O)C(=O)CN(C(=O)CN(CCCCN)C(=O)CN(C(=O)CN(C(=O)CN(CCCCN)C(=O)CN(C(=O)CN(C(=O)CN(CCCCNC(=N)N)C(=O)CN(C(=O)CN(C(=O)CNCCCCNC(=N)N)[C@@H](C)c1ccccc1)[C@@H](C)c1ccccc1)[C@@H](C)c1ccccc1)[C@@H](C)c1ccccc1)[C@@H](C)c1ccccc1)[C@@H](C)c1ccccc1)[C@@H](C)c1ccccc1 (H-[NhArg][Nspe][Nspe][NhArg][Nspe][Nspe][Nlys][Nspe][Nspe][Nlys][Nspe][Nspe]-NH2) | 1 | – | – | – | – | – | 1 | – | 1 | – | – |
| C[C@@H](c1ccccc1)N(CC(N)=O)C(=O)CN(C(=O)CN(CCCCN)C(=O)CN(C(=O)CN(C(=O)CN(CCCCN)C(=O)CN(C(=O)CN(C(=O)CN(CCCCNC(=N)N)C(=O)CN(C(=O)CN(C(=O)CNCCCCN)[C@@H](C)c1ccccc1)[C@@H](C)c1ccccc1)[C@@H](C)c1ccccc1)[C@@H](C)c1ccccc1)[C@@H](C)c1ccccc1)[C@@H](C)c1ccccc1)[C@@H](C)c1ccccc1 (H-[Nlys][Nspe][Nspe][NhArg][Nspe][Nspe][Nlys][Nspe][Nspe][Nlys][Nspe][Nspe]-NH2) | 2 | – | – | – | – | 2 | 2 | – | 2 | – | – |
| CC(C)CCN(CC(=O)N(CC(N)=O)[C@@H](C)c1ccccc1)C(=O)CN(CCCCNC(=N)N)C(=O)CN(C(=O)CN(CCC(C)C)C(=O)CN(CCCCNC(=N)N)C(=O)CN(C(=O)CN(CCC(C)C)C(=O)CNCCCCNC(=N)N)[C@@H](C)c1ccccc1)[C@@H](C)c1ccccc1 (H-[NhArg][N(isopentyl)Gly][Nspe][NhArg][N(isopentyl)Gly][Nspe][NhArg][N(isopentyl)Gly][Nspe]-NH2) | – | – | – | – | – | – | – | – | – | – | > 100 |
| C[C@@H](c1ccccc1)N(CC(N)=O)C(=O)CN(C(=O)CN(CCCCCCN)C(=O)CN(C(=O)CN(C(=O)CN(CCCCCCN)C(=O)CN(C(=O)CN(C(=O)CN(CCCCCCN)C(=O)CN(C(=O)CN(C(=O)CNCCCCCCN)[C@@H](C)c1ccccc1)[C@@H](C)c1ccccc1)[C@@H](C)c1ccccc1)[C@@H](C)c1ccccc1)[C@@H](C)c1ccccc1)[C@@H](C)c1ccccc1)[C@@H](C)c1ccccc1 (H-[Gly(N-(CH2)6NH2)][Nspe][Nspe][Gly(N-(CH2)6NH2)][Nspe][Nspe][Gly(N-(CH2)6NH2)][Nspe][Nspe][Gly(N-(CH2)6NH2)][Nspe][Nspe]-NH2) | – | 21 | – | – | 12 | – | 12 | 21 | 0 | 1 | – |
